In brackets after ≈: the same amount, converted by molar mass.
Columns and labels:
[1] = Metabolic stability in human liver microsomes at 1 uM measured as compound remaining after 45 mins by LC/MS/MS analysis; assay type: ADME, Microsome; conditions: read-out: Stability
[2] = Aqueous solubility of the compound in 0.1 M hydrochloric acid at pH 1 by HPLC analysis; assay type: physicochemical
[3] = Aqueous solubility of the compound in water at pH 7 by HPLC analysis; assay type: physicochemical
Procedure, shortened: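 Solubility measured in water at pH 7 and 20 °C, quantified by HPLC.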

[4] = tested on: Mycobacterium tuberculosis; assay: Antituberculosis activity against Mycobacterium tuberculosis H37Rv under aerobic conditions by microplate alamar blue assay; assay type: functional
[5] = tested on: Mycobacterium tuberculosis; assay: Antituberculosis activity against Mycobacterium tuberculosis H37Rv under anaerobic conditions by fluorescence based low-oxygen-recovery assay; assay type: functional
[6] = Metabolic stability in human liver microsomes at 1 uM measured as compound remaining after 1 hr by LC/MS/MS analysis; assay type: ADME, Microsome; conditions: read-out: Stability
[7] = Metabolic stability in CD1 mouse liver microsomes at 1 uM measured as compound remaining after 1 hr by LC/MS/MS analysis; assay type: ADME, Microsome; conditions: read-out: Stability
[8] = tested on: Mycobacterium tuberculosis; assay: Antituberculosis activity against Mycobacterium tuberculosis H37Rv infected in BALB/c mouse acute infection model assessed as fold reduction in bacterial CFU in lungs at 100 mg/kg, po administered for 5 days a week for 3 weeks beginning on day 11 postinfection relative to PA-824; assay type: functional
Procedure, shortened: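 Mice with acute M. tb infection dosed orally at 100 mg/kg daily, 5 days each week, standard 3 week assay. Lung CFUs counted. Value is the fold CFU decrease for the compound divided by the fold CFU decrease for the internal reference standard run in the same experiment.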

[9] = tested on: Mus musculus; assay: Toxicity in Mycobacterium tuberculosis H37Rv infected BALB/c mouse at 100 mg/kg, po administered for 5 days a week for 3 weeks beginning on day 11 postinfection; assay type: organism-based; set-up: dose 100 mg/kg, route oral; conditions: in vivo
[10] = tested on: Mycobacterium tuberculosis; assay: Antituberculosis activity against Mycobacterium tuberculosis H37Rv infected in BALB/c mouse chronic infection model assessed as fold reduction in bacterial CFU in lungs at 100 mg/kg, po administered for 5 days a week for 3 weeks beginning on day 70 postinfection relative to OPC-67683; assay type: functional
Procedure, shortened: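 Chronic M. tb infection model with dosing starting ~70 days post infection, once bacteria are in a plateau phase of growth. Oral 100 mg/kg daily, 5 days/week, 3 weeks. Lung CFUs counted. Value is the fold CFU reduction for the compound relative to the fold reduction for the reference agent.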

SMILES	remaining at 0.75 h, 1 µM [1]	solubility [3]	MIC [4]	MIC [5]	remaining at 1 h, 1 µM [6]	remaining at 1 h, 1 µM [7]	also measured
C[C@@H](O[C@@H]1COc2nc([N+](=O)[O-])cn2C1)c1ccc(OC(F)(F)F)cc1	60%	–	–	–	–	–	–
O=[N+]([O-])c1cn2c(n1)OC[C@@H](OCC#Cc1ccc(-c3ccc(OC(F)(F)F)cc3)nc1)C2	–	0.72 µg/mL (≈ 1.56 µM)	0.09 µM (≈ 0.0414 µg/mL)	0.52 µM (≈ 0.239 µg/mL)	93%	90%	solubility [2]: 4 µg/mL (≈ 8.69 µM); fold change (FC) [8]: 1
C[C@H](O[C@@H]1COc2nc([N+](=O)[O-])cn2C1)c1ccc(OC(F)(F)F)cc1	73%	–	–	–	–	–	–
CC(O[C@@H]1COc2nc([N+](=O)[O-])cn2C1)c1ccc(-c2ccc(OC(F)(F)F)cc2)cc1 (some centres not stated)	–	0.84 µg/mL (≈ 1.87 µM)	0.19 µM (≈ 0.0854 µg/mL)	1.5 µM (≈ 0.674 µg/mL)	100%	92%	Activity [9]: Toxic
O=[N+]([O-])c1cn2c(n1)OC[C@@H](OCc1ccc(OC(F)(F)F)cc1)C2 [PRETOMANID]	93%	–	–	–	–	–	fold change (FC) [10]: 0.14

Source: ChEMBL document CHEMBL1833943, “Synthesis and structure-activity relationships of varied ether linker analogues of the antitubercular drug (6S)-2-nitro-6-{[4-(trifluoromethoxy)benzyl]oxy}-6,7-dihydro-5h-imidazo[2,1-b][1,3]oxazine (PA-824)” (J Med Chem, 2011)
